Measured values from paper PMC8628544 (Developmental cell, 2021).
Read-outs that look alike come from different tables or passages of the source.

Legend:
[1] = tested on: E10.5 embryo cultures of Sptlc2^f/f Cdh5^CreERT2 mice; assay: Rescue experiments using ex-vivo embryo culture; parameters: species or system mouse; conditions: 25 nM 1-deoxySO-BSA; 24 hours; 4-OH-TMX
Summary of the method: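 Embryos were cultured in DMEM-F12 with 15% KSR, N2, Glutamax and Pen-Strep. Medium held 1 µM 4-OH-TMX, 5 µM sphingolipid-precursor-BSA and 25 nM test compound-BSA; controls received vehicle-BSA instead. Culture ran in O2-flushed sealed 50 mL tubes on a roller at 37°C, 5% CO2, for 24 h.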

[2] = tested on: human ESC-derived cardiomyocytes; assay: Cardiomyocyte differentiation of hESCs; type: cell-based; conditions: for gene expression in DKO cultures / fraction of TNNT2+ cells in DKO cultures: NR2F1/2 DKO
mouse LECs = type: cell-based
Summary of the method: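 LECs were isolated from collagenase D/dispase-digested mouse lymph nodes and grown overnight in semi-synthetic medium (DMEM, Hepes, 1% BSA, ITS-A, 1% FBS) with 1 µM sphingolipid-precursor-BSA. Deletion was induced with 0.5–1 µM 4-OH-TMX. Test compound-BSA (50–100 nM) or vehicle was added, with media renewed daily. At 24 h, cells were fixed and immunostained for NR2F2, Prox1 and […], then imaged by confocal microscopy.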

[3] = molecular target: NR2F1(LBD)-GAL4(DBD) fusion protein (Mus musculus, UniProt Q60632); assay: NR2F1; type: cell-based; conditions: Figure S1C
NR2F2 [4] = assay: NR2F2 reporter activity in HEK-293FT cells; type: cell-based; conditions: 1 µM
Summary of the method: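 HEK-293FT cells plated at 5 x 10^4 per well the day before, then PEI-transfected in antibiotic-free DMEM with 1% FBS. Each well received reporter plasmid, NHR plasmid and a Renilla normalisation plasmid. 24 h after transfection, test compound-BSA complexes diluted in 1% FBS medium were added. Dual luciferase read-out.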

HEK-293FT cells = assay: Cell viability of HEK-293FT cells; type: cell-based, human; conditions: 1 µM
NR2F1/2 = conditions: read-out: Kd for NR2F1/2; ref Kruse et al., 2008; cited from earlier work
NR2F1 LBD = molecular target: T1, NR2F1 LBD (Mus musculus, UniProt Q60632); assay: Metabolite pull-down / displacement with FLAG-tagged LBD and LC-MS; type: binding; conditions: 500 nM retinoic acid in medium
T1 sequence (Q60632 183-422): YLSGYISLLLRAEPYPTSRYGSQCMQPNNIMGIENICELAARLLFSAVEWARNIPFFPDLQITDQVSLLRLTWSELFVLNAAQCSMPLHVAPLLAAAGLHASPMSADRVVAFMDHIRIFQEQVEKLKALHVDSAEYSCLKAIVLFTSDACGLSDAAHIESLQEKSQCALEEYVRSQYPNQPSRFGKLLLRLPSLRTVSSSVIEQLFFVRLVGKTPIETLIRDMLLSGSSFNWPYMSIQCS

RARA LBD = molecular target: T2, RARA LBD (Homo sapiens, UniProt P10276); assay: Metabolite pull-down with FLAG-tagged control LBD and LC-MS; type: binding; conditions: C18+ mode; 500 nM all-trans-retinoic acid in medium; p-value 0.01
T2 sequence (P10276 183-417 limits assumed): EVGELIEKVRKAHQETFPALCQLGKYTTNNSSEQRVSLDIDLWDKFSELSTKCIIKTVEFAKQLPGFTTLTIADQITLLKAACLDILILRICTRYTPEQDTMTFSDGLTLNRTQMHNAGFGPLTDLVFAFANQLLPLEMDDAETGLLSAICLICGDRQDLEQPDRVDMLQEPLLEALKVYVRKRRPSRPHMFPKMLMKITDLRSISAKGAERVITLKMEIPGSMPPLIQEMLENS

NR2F2 [5] = conditions: at high concentrations; ref Kruse et al., 2008; cited from earlier work
[6] = molecular target: fluorescein-labeled SRC2-2 peptide; assay: fluorescence polarisation
[7] = molecular target: fluorescein-labeled SRC2-2 peptide; assay: fluorescence polarisation; remark: listed apart in the source
[8] = molecular target: fluorescein-labeled SRC2-2 peptide; assay: fluorescence polarisation; remark: listed apart in the source
[9] = 1 µM from day 1, WT, day 6, bulk RNA-seq

Chain of NR2F1(LBD)-GAL4(DBD) fusion protein (P04386 1-147 partner limits assumed, one chain of several): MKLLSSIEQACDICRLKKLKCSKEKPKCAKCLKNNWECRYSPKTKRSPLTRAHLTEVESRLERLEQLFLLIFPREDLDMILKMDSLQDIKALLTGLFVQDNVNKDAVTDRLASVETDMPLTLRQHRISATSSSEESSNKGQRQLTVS

CCC/C=C\CCCCCCCCCC[C@@H](O)[C@H](C)N [1-deoxySO-14Z, 1-deoxysphingosine (14Z)]
cardiac development in embryo cultures [1]: partially rescued | gene expression in DKO cultures [2]: minimally affected | fraction of TNNT2+ cells in DKO cultures ([2]; 1.5 µM from day 3): did not increase | number of viable cells in Sptlc2 deleted cultures (mouse LECs; 4OH-TMX, medium with D-erythroSO, Figure S3C): restored | other lymphatic endothelial markers (LYVE1 and NR2F2) (mouse LECs; within 24 hours after 4OH-TMX): no effects were observed | PROX1 levels in LECs (mouse LECs; within 24 hours after 4OH-TMX, versus vehicle): partially restored

COc1ccc(O)c2ccccc12 [4-methoxy-1-naphthol]
activity of the NR2F1(LBD)-GAL4(DBD) fusion protein [3]: inhibited

CCCCCCC(=O)CCCCCC/C=C/C[C@@H](O)[C@H](O)[C@@](N)(CO)C(=O)O [myriocin]
NR2F2 reporter activity (NR2F2 [4]): partially suppress | cell viability (HEK-293FT cells): without loss of cell viability | number of downregulated genes versus vehicle [2, 9]: 850 | number of upregulated genes versus vehicle [2, 9]: 1121

CCCCCCCCCCCCC/C=C/[C@@H](O)[C@H](C)N [1-deoxysphingosine]
fraction of TNNT2+ cells in WT cultures ([2]; WT, 1.5 µM from day 3, FACS day 9): increased | number of genes decreased by >2-fold versus vehicle ([2]; WT, day 9): 464 | number of genes increased by >2-fold versus vehicle ([2]; WT, day 9): 265

CC1=C(/C=C/C(C)=C/C=C/C(C)=C/C(=O)O)C(C)(C)CCC1 [retinoic acid, all-trans retinoic acid]
Kd (NR2F1/2): 26000 nM | metabolites with exact masses detected in the NR2F1 samples (NR2F1 LBD): no such metabolites were detected | enrichment in RARA but not NR2F1 samples (RARA LBD): 14.76 fold | agonist activity on NR2F2 (NR2F2 [5]): weak agonist

CCCCCCCCCCCCC/C=C/[C@@H](O)[C@@H](N)CO [D-erythroSO, D-erythro-sphingosine]
gene expression in DKO cultures [2]: minimally affected | fraction of TNNT2+ cells in DKO cultures ([2]; 1.5 µM from day 3): did not increase

NR2F1/2-LBD
Kd [6]: > 300 nM | Kd [7]: 68 nM | Kd [8]: > 300 nM
